Published values of several laboratories.
Target: Serine/threonine-protein kinase PLK2 (PLK2, Homo sapiens, UniProt Q9NYY3)

Nc1ncc(-c2nc(N3CCOCC3)nc(N3CCOCC3)n2)c(C(F)F)n1 — remaining binding (binding, competition with immobilised ligand; 10 µM): 73%
Cn1cc(-c2cc(F)cc(N3CCn4c(cc5c4CCCC5)C3=O)c2CO)cc(Nc2ccc(N3CCN(C4COC4)CC3)cn2)c1=O — inhibition (enzyme activity, inhibitor; 0.1 µM): 18%
COc1ncccc1-c1cnn2ccc(N3CCN(C(=O)OC(C)C)CC3)nc12 — remaining binding (binding, competition with immobilised ligand; 1 µM): 96%
Cn1cc(-c2cccc(N3CCc4c(sc5c4CC(C)(C)C5)C3=O)c2CO)cc(Nc2ccncn2)c1=O — inhibition (enzyme activity, inhibitor; 1 µM): 21%
Cn1cncc1[C@@](O)(COc1ccc(C#N)cc1-c1ccc(OC(F)(F)F)cc1)c1ccc(C#N)cc1 — remaining binding (cell-free assay, competition with immobilised ligand; 1 µM): 86%
CC(C)(C)c1cc(C=C(C#N)C#N)cc(Br)c1O — remaining activity (enzyme activity, inhibitor; 0.5 µM): 92.6%
Cc1nn(C)cc1-c1nc2c(N3CCN(Cc4ccc(Cl)cc4)CC3)c(Cl)cnc2[nH]1 — remaining binding (binding, competition with immobilised ligand; 1 µM): 93%
O=c1[nH]c2ccccc2n1C1CCN(Cc2ccc(-c3[nH]c4cc5ncnc5cc4nc3-c3ccccc3)cc2)CC1 — remaining signal (cell-free assay; 0.5 µM): 95.5%
N#CC1(c2ccccn2)CCN(Cc2cc(C(=O)O)c(=O)n3ccccc23)CC1 — remaining binding (cell-free assay, competition with immobilised ligand; 1 µM): 80%
